The source made the active and inactive calls. The rule behind the calls is not given here.
Legend:
[1] = test system: Alpha-2 adrenergic receptor (Rattus norvegicus); test: In vitro presynaptic agonist potency at alpha-2 adrenergic receptor in rat or mouse vas deferens relative to clonidine; Inactive
[2] = target: T1, Adrenergic receptor alpha-1 (Rattus norvegicus) (UniProt P15823+P23944+P43140); test: In vitro postsynaptic antagonist potency at alpha-1 adrenergic receptor in rat anococcygeus relative to compound 5 (RX781094); assay type: functional
[3] = target: T1, Adrenergic receptor alpha-1 (Rattus norvegicus); test: In vitro postsynaptic agonist potency at alpha-1 adrenergic receptor in rat anococcygeus muscle relative to phenylephrine; assay type: functional, tissue-based
[4] = In vitro antagonism at Alpha-2 adrenergic receptor in rat or mouse vas deferens relative to RX781094.; assay type: functional
Procedure, shortened: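 Prostatic half of vas deferens from male Sprague–Dawley rats (200–250 g; Krebs, 30 °C, 95% O2/5% CO2, 0.1 Hz, 3-ms, 40 V) or from mice (magnesium-free Krebs, 100–140 V). Tension 0.5 g; isometric twitch recording. […] The concentration giving 50% reversal of the inhibition was compared with standard 5 in the same tissue.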

[5] = target: T1, Adrenergic receptor alpha-1 (Rattus norvegicus); test: Ratio of presynaptic antagonist potency to postsynaptic antagonist potency; assay type: functional
[6] = target: T1, Adrenergic receptor alpha-1 (Rattus norvegicus); test: In vitro postsynaptic agonist potency at alpha-1 adrenergic receptor in rat anococcygeus muscle relative to phenylephrine; IA means inactive.; assay type: functional, tissue-based
Procedure, shortened: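 Rat anococcygeus muscle (male Sprague–Dawley rats, 200–250 g) suspended at 0.5 g initial tension in a 50-mL organ bath. […] Standard dose-response curves were run before and after the analogue's curve.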

[7] = target: T2, Adrenergic receptor alpha-2 (Rattus norvegicus) (UniProt P22086+P19328+P22909); test: In vitro presynaptic agonist potency at alpha-2 adrenergic receptor in rat or mouse vas deferens relative to clonidine; IA means inactive; assay type: functional, tissue-based
Procedure, shortened: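 Field-stimulated rat or mouse vas deferens (Krebs, 30 °C, 95% O2/5% CO2, 3-ms pulses at 0.1 Hz) with isometric twitch recording. […] Standard dose-response curves were run before and after the analogue's curve.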

[8] = target: T2, Adrenergic receptor alpha-2 (Rattus norvegicus); test: In vitro presynaptic antagonist potency at alpha-2 adrenergic receptor in rat or mouse vas deferens relative to compound 5 (RX781094); assay type: functional, tissue-based
Procedure, shortened: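 Prostatic halves of rat vas deferens (male Sprague–Dawley rats, 200–250 g; Krebs, 30 °C, 95% O2/5% CO2; 3-ms, 40 V, 0.1 Hz field pulses) or mouse vas deferens (Mg-free Krebs, 30 °C; 3-ms pulses, 0.1 Hz, 100–140 V) were used, with isometric twitch recording. […] The concentration giving 50% reversal was compared with the RX781094 standard in the same tissue.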

[9] = target: T2, Adrenergic receptor alpha-2 (Rattus norvegicus); test: In vitro presynaptic agonist potency at alpha-2 adrenergic receptor in rat or mouse vas deferens relative to clonidine; assay type: functional, tissue-based
Procedure, shortened: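 Field-stimulated rat or mouse vas deferens under 0.5 g tension, at 0.1 Hz with 3-ms pulses, 30 °C, gassed with 95% O2/5% CO2. Contractions were recorded isometrically. Standard dose-response curves were run before and after each analogue curve. Potency was expressed relative to the standard in the same experiment.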

[10] = target: T1, Adrenergic receptor alpha-1 (Rattus norvegicus); test: In vitro postsynaptic antagonist potency at alpha-1 adrenergic receptor in rat anococcygeus relative to compound 5 (RX781094); AG means compound is agonist.; assay type: functional; conditions: filed as agonist
[11] = target: T1, Adrenergic receptor alpha-1 (Rattus norvegicus); test: In vitro postsynaptic antagonist potency at alpha-1 adrenergic receptor in rat anococcygeus relative to compound 5 (RX781094); IA means compound is inactive.; assay type: functional
[12] = test system: Alpha-2 adrenergic receptor (Rattus norvegicus); test: In vitro presynaptic antagonist potency at alpha-2 adrenergic receptor in rat or mouse vas deferens; IA means compound is inactive.

Antagonist potency [2]	Selectivity [5]	Agonist potency [6]	Agonist potency [7]	Antagonist potency [8]	Antagonist potency [12]	SMILES	Agonist potency [1]	Agonist potency [3]	Antagonist potency [4]	Agonist potency [9]	Antagonist potency [10]	Antagonist potency [11]
< 0.02	–	inactive	inactive	0.0003	–	c1ccc2c(c1)OCC(c1nc3ccccc3[nH]1)O2 (stereo not given)	–	–	–	–	–	–
–	–	–	–	–	–	Oc1ccc2c(c1)OCC(C1=NCCN1)O2 (stereo not given)	–	0.55	0.017	0.015	Agonist	–
0.03	0.01	inactive	inactive	0.0003	–	N=C(NCCc1ccccc1)C1COc2ccccc2O1 (stereo not given)	–	–	–	–	–	–
0.01	0.01	inactive	inactive	0.0001	–	CC1(C)CN=C(C2COc3ccccc3O2)N1 (stereo not given)	–	–	–	–	–	–
–	–	–	inactive	0.01	–	N=C(N)C1COc2ccccc2O1 (stereo not given)	–	0.05	–	–	–	–
0.1	0.003	inactive	inactive	0.0003	–	CN1CCN=C1C1COc2ccccc2O1 (stereo not given)	–	–	–	–	–	–
–	–	–	–	–	–	Oc1cccc2c1OCC(C1=NCCN1)O2 (stereo not given)	inactive	0.017	0.018	–	Agonist	–
0.01	0.01	inactive	inactive	0.0001	–	N=C(C1COc2ccccc2O1)N1CCCCC1 (stereo not given)	–	–	–	–	–	–
0.14	0.33	inactive	inactive	0.045	–	c1ccc2c(c1)OCC(CC1=NCCN1)O2 (stereo not given)	–	–	–	–	–	–
–	–	inactive	inactive	–	inactive	c1ccc2c(c1)OCC(c1nn[nH]n1)O2 (stereo not given)	–	–	–	–	–	inactive
0.1	0.1	inactive	inactive	0.01	–	c1ccc2c(c1)OCC(C1=NCCCN1)O2 (stereo not given)	–	–	–	–	–	–
0.024	–	inactive	inactive	< 0.001	–	N/C(=N\CCCO)C1COc2ccccc2O1 (stereo not given)	–	–	–	–	–	–
0.1	0.01	inactive	–	0.001	–	COc1cccc(OC)c1OCC/N=C(\N)C1COc2ccccc2O1 (stereo not given)	–	–	–	0.0001	–	–
< 0.023	–	inactive	inactive	< 0.0003	–	Nc1noc(CC2COc3ccccc3O2)n1 (stereo not given)	–	–	–	–	–	–
0.01	0.1	inactive	inactive	0.001	–	c1ccc2c(c1)OCC(c1ncc[nH]1)O2 (stereo not given)	–	–	–	–	–	–
0.1	0.01	inactive	inactive	0.001	–	CCCC/N=C(\NCCCC)C1COc2ccccc2O1 (stereo not given)	–	–	–	–	–	–
–	–	–	–	–	–	Clc1cccc2c1OC(C1=NCCN1)CO2 (stereo not given)	–	0.4	0.49	0.67	Agonist	–
–	–	–	–	–	–	Brc1ccc2c(c1)OCC(C1=NCCN1)O2 (stereo not given)	inactive	0.05	0.01	–	–	inactive
1	0.003	inactive	inactive	0.003	–	CC1CN=C(C2COc3ccccc3O2)N1 (stereo not given)	–	–	–	–	–	–
0.25	0.016	inactive	inactive	0.004	–	c1ccc2c(c1)OCC(Cc1ncc[nH]1)O2 (stereo not given)	–	–	–	–	–	–
< 0.023	–	inactive	inactive	0.013	–	c1ccc2c(c1)OCC(Cn1ccnc1)O2 (stereo not given)	–	–	–	–	–	–
–	–	–	–	–	–	Cc1ccc(C)c2c1OCC(C1=NCCN1)O2 (stereo not given)	–	2.5	0.005	0.19	Agonist	–
–	–	–	–	–	–	Oc1ccc2c(c1)OC(C1=NCCN1)CO2 (stereo not given)	–	1.1	0.036	0.15	Agonist	–
0.1	–	inactive	inactive	–	inactive	COCC/N=C(\N)C1COc2ccccc2O1 (stereo not given)	–	–	–	–	–	–

SMILES	Antagonist potency [2]	Selectivity [5]	Agonist potency [6]	Agonist potency [7]	Antagonist potency [8]	Antagonist potency [12]	Agonist potency [1]	Agonist potency [3]	Antagonist potency [4]	Agonist potency [9]	Antagonist potency [10]	Antagonist potency [11]
Clc1ccc2c(c1)OCC(C1=NCCN1)O2 (stereo not given)	1	0.01	–	–	–	–	inactive	0.005	0.01	–	–	–
Oc1cccc2c1OC(C1=NCCN1)CO2 (stereo not given)	0.2	0.2	inactive	inactive	–	–	–	–	0.04	–	–	–
Cc1cccc2c1OC(C1=NCCN1)CO2 (stereo not given)	–	–	–	–	0.5	–	–	2.1	–	0.01	Agonist	–
c1ccc2cc3c(cc2c1)OCC(C1=NCCN1)O3 (stereo not given)	0.01	0.1	inactive	inactive	0.001	–	–	–	–	–	–	–
Clc1ccc(Cl)c2c1OCC(C1=NCCN1)O2 (stereo not given)	–	–	–	–	0.26	–	–	0.55	–	0.02	Agonist	–
COc1cccc2c1OCC(C1=NCCN1)O2 (stereo not given)	–	–	–	inactive	–	–	–	5	0.001	–	–	inactive
Clc1cc2c(cc1Cl)OC(C1=NCCN1)CO2 (stereo not given)	0.3	0.01	inactive	–	0.003	–	inactive	–	–	–	–	–
CC(C)(C)c1ccc2c(c1)OCC(C1=NCCN1)O2 (stereo not given)	0.1	0.1	inactive	inactive	0.01	–	–	–	–	–	–	–
Fc1ccc2c(c1)OCC(C1=NCCN1)O2 (stereo not given)	0.1	0.1	inactive	–	–	–	inactive	–	0.01	–	–	–
Cc1cc2c(cc1C)OC(C1=NCCN1)CO2 (stereo not given)	0.64	0.1	inactive	–	–	–	inactive	–	0.06	–	–	–
O=[N+]([O-])c1cccc2c1OC(C1=NCCN1)CO2 (stereo not given)	0.09	0.22	inactive	inactive	–	–	–	–	0.02	–	–	–
COc1ccc2c(c1)OCC(C1=NCCN1)O2 (stereo not given)	–	–	–	inactive	–	–	–	0.005	0.006	–	–	–
O=[N+]([O-])c1ccc2c(c1)OCC(C1=NCCN1)O2 (stereo not given)	< 0.02	–	inactive	inactive	–	–	–	–	<0.0003	–	–	–
COc1ccc2c(c1)OC(C1=NCCN1)CO2 (stereo not given)	0.225	0.09	inactive	inactive	–	–	–	–	0.02	–	–	–
COc1cccc2c1OC(C1=NCCN1)CO2 (stereo not given)	0.9	0.14	inactive	inactive	–	–	–	–	0.12	–	–	–

— ChEMBL document CHEMBL1122229, “alpha-adrenoreceptor reagents. 1. Synthesis of some 1,4-benzodioxans as selective presynaptic alpha 2-adrenoreceptor antagonists and potential antidepressants” (J Med Chem, 1983)
